Results published in ChEMBL document CHEMBL1137744, “Parallel synthesis, molecular modelling and further structure-activity relationship studies of new acylthiocarbamates as potent non-nucleoside HIV-1 reverse transcriptase inhibitors” (Eur J Med Chem, 2009).
Active and inactive are the calls of the source. The calls are words filed in the database; no cut-off is given here.

How the values were obtained:
[1] = system: Human immunodeficiency virus 1; assay: Antiviral activity against HIV1 3B expressing reverse transcriptase K103N/Y181C double mutant infected in human MT4 cells assessed as inhibition of virus-induced cytopathogenicity by MTT assay; format: functional, organism-based
[2] = Cytotoxicity against human MT4 cells by MTT assay; format: cell-based
How it was run: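 Uninfected (mock-infected) MT-4 cells were exposed to compound and viability was read by MTT. CC50 is the concentration cutting viability by 50%. Values are means of three separate experiments, with triplicate samples varying by less than 10%.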

[3] = system: Human immunodeficiency virus 1; assay: Ratio of EC50 for HIV1 3B expressing reverse transcriptase Y181C mutant to EC50 for HIV1 3B; format: functional
How it was run: (§1)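 MT-4 cells infected with HIV-1 carrying the Y181C RT mutation, alongside wild-type virus. EC50 is the concentration giving 50% protection from virus-induced cytopathogenicity, read by MTT. Values are means of three separate experiments run in triplicate. The ratio is EC50(Y181C)/EC50(wt).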

[4] = system: Human immunodeficiency virus 1; assay: Antiviral activity against HIV1 3B expressing reverse transcriptase Y181C mutant infected in human MT4 cells assessed as inhibition of virus-induced cytopathogenicity by MTT assay; format: functional, organism-based; conditions: Human immunodeficiency virus 1, 3B; how it was run: as §1
[5] = Selectivity index, ratio of CC50 for human MT4 cells to EC50 for HIV1 3B; format: toxicity, cell-based; conditions: read-out: Ratio CC50/EC50
How it was run: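 Computed as CC50/EC50. Both come from MTT readings in MT-4 cells: CC50 is 50% viability loss in mock-infected cells, and EC50 is 50% protection from HIV-1-induced cytopathogenicity. Each is the mean of three experiments.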

[6] = system: Human immunodeficiency virus 1; assay: Antiviral activity against HIV1 3B infected in human MT4 cells assessed as inhibition of virus-induced cytopathogenicity by MTT assay; format: functional, organism-based; conditions: Human immunodeficiency virus 1, 3B
How it was run: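 MT-4 cells infected with HIV-1 and read by MTT viability. EC50 is the concentration giving 50% protection of cells from virus-induced cytopathogenicity. Values are means of three separate experiments, with variation among triplicate samples under 10%.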

[7] = molecular target: Human immunodeficiency virus type 1 reverse transcriptase (Human immunodeficiency virus 1, UniProt Q72547); assay: Inhibition of wild-type HIV1 reverse transcriptase

Row | Compound | Activity [1] | CC50 [2] [µM] | Ratio EC50 [3] | EC50 [4] [µM] | selectivity ratio [5] | EC50 [6] [µM] | IC50 [7] [µM]
1 | O=C1c2ccccc2C(=O)N1CCOC(=S)N(C(=O)c1cccc(Cl)c1Cl)c1ccc(Cl)cc1 | inactive | 54 | 42 | 4.2 | 540 | 0.1 | –
2 | O=C1c2ccccc2C(=O)N1CCOC(=S)N(C(=O)c1ccc(Cl)c([N+](=O)[O-])c1)c1ccc(Cl)cc1 | inactive | 48 | 450 | 9 | 2400 | 0.02 | –
3 | O=C1c2ccccc2C(=O)N1CCOC(=S)N(C(=O)c1ccc([N+](=O)[O-])cc1)c1ccc(Cl)cc1 | inactive | > 100 | 433 | 26 | > 1670 | 0.06 | –
4 | CC(COC(=S)N(C(=O)c1cccc([N+](=O)[O-])c1)c1ccc(Cl)cc1)N1C(=O)c2ccccc2C1=O (racemic) | inactive | 77 | 100 | 5 | 1540 | 0.05 | –
5 | Cc1cccc2c1C(=O)N(CCOC(=S)N(C(=O)c1cccc([N+](=O)[O-])c1)c1ccc(Cl)cc1)C2=O | inactive | 44 | 140 | 4.2 | 1470 | 0.03 | –
6 | Cc1ccc2c(c1)C(=O)N(CCOC(=S)N(C(=O)c1cccnc1Cl)c1ccc(Cl)cc1)C2=O | inactive | 49 | 112 | 6.7 | 817 | 0.06 | –
7 | O=C1c2ccccc2C(=O)N1CCOC(=S)N(C(=O)c1cccnc1Cl)c1ccc(Br)cc1 | inactive | > 100 | 11 | 2.3 | > 500 | 0.2 | 0.7
8 | O=C1Nc2ccc(Cl)cc2[C@@](C#CC2CC2)(C(F)(F)F)O1 [EFAVIRENZ] | inactive | – | – | 0.01 | – | – | –
9 | Cc1cc(C(=O)N(C(=S)OCCN2C(=O)c3ccccc3C2=O)c2ccc(Cl)cc2)c(C)o1 | inactive | 40 | 375 | 7.5 | 2000 | 0.02 | –
10 | O=C1c2ccccc2C(=O)N1CCOC(=S)N(C(=O)c1cc2ccccc2s1)c1ccc(Cl)cc1 | inactive | 56 | 60 | 12 | 280 | 0.2 | –
11 | O=C1c2ccccc2C(=O)N1CCOC(=S)N(C(=O)c1ccc(F)cc1F)c1ccc(Cl)cc1 | inactive | 52 | 540 | 5.4 | 5200 | 0.01 | –
12 | Cc1ccc(C(=O)N(C(=S)OCCN2C(=O)c3ccccc3C2=O)c2ccc(Cl)cc2)cc1 | inactive | > 100 | 170 | 8.5 | > 2000 | 0.05 | –
13 | O=C1c2ccccc2C(=O)N1CCOC(=S)N(C(=O)c1cccc(F)c1F)c1ccc(Cl)cc1 | inactive | 58 | 750 | 6 | 7250 | 0.008 | –
14 | S=C(NCCc1ccccn1)Nc1ccc(Br)cn1 [TROVIRDINE] | inactive | – | 60 | 1.2 | 3000 | – | –
15 | O=C1c2ccccc2C(=O)N1CCOC(=S)N(C(=O)c1cc(Cl)cc(Cl)c1)c1ccc(Cl)cc1 | inactive | 32 | 1025 | 8.2 | 4000 | 0.008 | –
16 | O=C1c2ccccc2C(=O)N1CCOC(=S)N(C(=O)c1cc(F)ccc1F)c1ccc(Cl)cc1 | inactive | 54 | 285 | 5.7 | 2700 | 0.02 | –
17 | O=C1c2ccccc2C(=O)N1CCOC(=S)N(C(=O)c1ccc2ccccc2c1)c1ccc(Cl)cc1 | inactive | 37 | 550 | 11 | 1850 | 0.02 | –
18 | Cc1cc(C(=O)N(C(=S)OCCN2C(=O)c3ccccc3C2=O)c2ccc(Cl)cc2)ccc1Br | inactive | 18 | 1557 | 10.9 | 2570 | 0.007 | –
19 | CC(CN1C(=O)c2ccccc2C1=O)OC(=S)N(C(=O)c1cccc([N+](=O)[O-])c1)c1ccc(Cl)cc1 (racemic) | – | 31 | – | – | 44.3 | 0.7 | –
20 | O=C1c2ccccc2C(=O)N1CCOC(=S)N(C(=O)c1c(Cl)cccc1Cl)c1ccc(Cl)cc1 | – | 20 | – | – | 3.6 | 5.6 | –
21 | Cc1ccc(N(C(=O)c2cccc(C)c2)C(=S)OCCN2C(=O)c3ccccc3C2=O)cc1 | – | > 100 | – | – | > 2500 | 0.04 | –
22 | Cc1cccc(C(=O)N(C(=S)OCCN2C(=O)c3ccccc3C2=O)c2ccc(Cl)cc2)c1 | inactive | 58 | 600 | 6 | 5800 | 0.01 | –
23 | Cc1ccc2c(c1)C(=O)N(CCOC(=S)N(C(=O)c1ccc(Cl)cc1)c1ccc([N+](=O)[O-])cc1)C2=O | – | > 100 | – | – | > 2500 | 0.04 | 0.3
24 | O=C1c2ccccc2C(=O)N1CCOC(=S)N(C(=O)c1ccc(Cl)c(Cl)c1)c1ccccc1 | – | 52 | – | – | 104 | 0.5 | –
25 | O=C1c2ccccc2C(=O)N1CCOC(=S)N(C(=O)c1ccc(Cl)cc1Cl)c1ccc(Cl)cc1 | – | 18 | – | – | 600 | 0.03 | –
26 | Cc1ccc(N(C(=O)c2ccc(Cl)c([N+](=O)[O-])c2)C(=S)OCCN2C(=O)c3ccccc3C2=O)cc1 | – | 47 | – | – | 783 | 0.06 | –
27 | Cc1ccc2c(c1)C(=O)N(CCOC(=S)N(C(=O)c1cccc([N+](=O)[O-])c1)c1ccc(Cl)cc1)C2=O | – | > 100 | – | – | > 2000 | 0.05 | –
28 | O=C1c2ccccc2C(=O)N1CCOC(=S)N(C(=O)c1ccc(F)c(F)c1)c1ccc(Cl)cc1 | inactive | 52 | 7000 | 56 | 6500 | 0.008 | –
29 | Cc1ccc(N(C(=O)c2c(F)cccc2F)C(=S)OCCN2C(=O)c3ccccc3C2=O)cc1 | – | 65 | – | – | 65 | 1 | –
